# Activity calls are given as the source filed them.
# Columns and labels:
# Mus musculus [1] = species on record: Mus musculus; assay: Analgesic activity in male albino Swiss-Webster mice in hotplate test; type: functional; design: unit not given here
# Procedure, shortened: (§1)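 Mouse hot-plate assay after Woolfe, with the plate held at 52.5 ± 0.1 °C and a 45 s cutoff. Groups held 8–20 mice. Analgesic potency is expressed as the ED50.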
# Mus musculus [2] = assay: Analgesic potency was evaluated as effective dose after subcutaneous administration.; type: functional; procedure, shortened: as §1
# [3] = molecular target: Muscarinic acetylcholine receptor; assay: The compound is evaluated for binding affinity against central muscarinic receptor by using [3H]- QNB as radioligand; type: protein assay
# Mus musculus [4] = species on record: Mus musculus; assay: Compound was evaluated for analgesic activity, in male albino Swiss-Webster mice with hotplate test and maximum level of analgesia reached is evaluated; type: functional
# Procedure, shortened: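 Mouse hot-plate at 52.5 ± 0.1 °C with a 45 s cutoff. Each compound was given at its maximal nontoxic dose, defined as no visible behavioural change to blinded observers. Efficacy = (max reaction time − pretest)/(same for morphine-HCl 8 mg/kg sc) × 100.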
# Mus musculus [5] = assay: Analgesic potency was evaluated as Effective Dose 50 after subcutaneous administration. Standard error given in parenthesis; type: functional; conditions: sc; procedure, shortened: as §1
# [6] = Mus musculus, sc, read-out: ED50
SMILES,Analgesic activity (Mus musculus [1]),ED50 (Mus musculus [2]; [6]) [mg/kg],other results
CC[C@@H](Oc1ccc(Cl)cc1)C(=O)OC1CC2CCC(C1)N2C (stereo partly drawn),89,14,
"CCC(Sc1ccccc1)C(=O)OC1CC2CCC(C1)N2C (single isomer, unassigned; (+))",86,16,
CCC(Oc1ccc(Cl)cc1)C(=O)OC1CC2CCC(C1)N2C.O=C(O)/C=C\C(=O)O (racemic),99,20,Ki [3]: 174 nM
CCC(Oc1cccc2ccccc12)C(=O)OC1CC2CCC(C1)N2C (stereo not drawn),inactive,,
CC(Sc1ccc(F)cc1)C(=O)OC1CC2CCC(C1)N2C (stereo not drawn),41,15,
CCC(Oc1ccc2cc(Br)ccc2c1)C(=O)OC1CC2CCC(C1)N2C.O=C(O)/C=C\C(=O)O (stereo not drawn),32,42,
CN1C2CCC1CC(OC(=O)C(C)(C)Oc1ccc(Cl)cc1)C2 (stereo not drawn),52,23,
CCC(Oc1ccc(Cl)cc1)C(=O)OC1CCN(C)CC1 (stereo not drawn),inactive,,
CN1C2CCC1CC(OC(=O)C(Oc1ccc(Cl)cc1)c1ccccc1)C2 (stereo not drawn),inactive,,
CCN1C2CCC1CC(OC(=O)C(C)Oc1ccc(Cl)cc1)C2.O=C(O)/C=C\C(=O)O (stereo not drawn),42,42,
CC(Oc1cccc(Cl)c1)C(=O)OC1CC2CCC(C1)N2C (stereo not drawn),62,26,
CCC(Oc1ccc(Cl)c2ccccc12)C(=O)OC1CC2CCC(C1)N2C (stereo not drawn),inactive,,
CC(Oc1ccc(Cl)cc1)C(=O)OC1CC2CCC(C1)N2C.O=C(O)/C=C\C(=O)O (stereo in doubt; 12),26,,ED50 (Mus musculus [2]): 21 mg/kg
CC(Oc1ccc(-c2ccccc2)cc1)C(=O)OC1CC2CCC(C1)N2C (stereo not drawn),inactive,,
CCN(CC)CCOC(=O)C(C)Oc1ccc(Cl)cc1 (stereo not drawn),inactive,,
CC(Oc1ccc(Br)cc1)C(=O)OC1CC2CCC(C1)N2C (stereo not drawn),86,31,
Cc1cc(OC(C)C(=O)OC2CC3CCC(C2)N3C)ccc1Cl (stereo not drawn),inactive,,
CC(Nc1ccccc1)C(=O)OC1CC2CCC(C1)N2C.Cl (stereo not drawn),74,32,
C[C@@H](Sc1ccc(Cl)cc1)C(=O)OC1CC2CCC(C1)N2C (stereo partly drawn),61,14,
CN1C2CCC1CC(OC(=O)COc1ccccc1)C2 (stereo not drawn),inactive,,
CC[C@H](Oc1ccc(Cl)cc1)C(=O)OC1CC2CCC(C1)N2C (stereo partly drawn),56,18,
CC(Oc1ccc(Cl)cc1)C(=O)OC1CC2CCC(C1)N2Cc1ccccc1 (stereo not drawn),inactive,,
CCC(Oc1ccc(Cl)cc1)C(=O)OCCCN(C)C (stereo not drawn),inactive,,
CC(Nc1ccc(Cl)cc1)C(=O)OC1CC2CCC(C1)N2C (stereo not drawn),33,31,
CC(Sc1ccc(Cl)cc1)C(=O)OC1CC2CCC(C1)N2C.O=C(O)/C=C\C(=O)O (racemic),72,19,

SMILES,Analgesic activity (Mus musculus [1]),ED50 (Mus musculus [2]; [6]) [mg/kg],other results
CC(=O)OCC(Oc1ccc(Cl)cc1)C(=O)OC1CC2CCC(C1)N2C (stereo not drawn),25,23,
CC(Sc1ccccc1)C(=O)OC1CC2CCC(C1)N2C.O=C(O)/C=C\C(=O)O (stereo not drawn),62,30,
CC(C)C(Oc1ccc(Cl)cc1)C(=O)OC1CC2CCC(C1)N2C (stereo not drawn),inactive,,
CC(Oc1ccc(C#N)cc1)C(=O)OC1CC2CCC(C1)N2C.O=C(O)/C=C\C(=O)O (stereo not drawn),53,31,
CC(COC1CC2CCC(C1)N2C)Sc1ccc(Cl)cc1 (stereo not drawn),inactive,,
CC(Oc1ccccc1Cl)C(=O)OC1CC2CCC(C1)N2C (stereo not drawn),inactive,,
CC(Oc1ccc(Cl)c(Cl)c1)C(=O)OC1CC2CCC(C1)N2C.O=C(O)/C=C\C(=O)O (stereo not drawn),50,22,
CC(Oc1ccc([S+](C)[O-])cc1)C(=O)OC1CC2CCC(C1)N2C (stereo not drawn),inactive,,
C[C@@H](Oc1ccc(F)cc1)C(=O)OC1CC2CCC(C1)N2C (stereo partly drawn),106,21,
CC(Oc1ccc(F)cc1)C(=O)OC1CC2CCC(C1)N2C.O=C(O)/C=C\C(=O)O (racemic),91,33,
CC(C(=O)OC1CC2CCC(C1)N2C)C(=O)c1ccc(Cl)cc1 (stereo not drawn),30,34,
CC(Sc1ccc(Br)cc1)C(=O)OC1CC2CCC(C1)N2C (stereo not drawn),33,35,
CCC(Sc1ccccc1)C(=O)OC1CC2CCC(C1)N2C (racemic),103,,ED50 (Mus musculus [2]): 18 mg/kg; Ki [3]: 22.7 nM
CC(Oc1ccc(Cl)cc1)C(=O)OC1CC2CCC(C1)N2C.O=C(O)/C=C\C(=O)O (racemic),,32,Analgesic activity (Mus musculus [4]): 90
CCC(Sc1ccccc1)C(=O)OC1CC2CCC(C1)N2C (stereo in doubt; (-)-42),53,,ED50 (Mus musculus [2]): 13 mg/kg
CC(Oc1ccc(Cl)cc1)C(=O)NC1CC2CCC(C1)N2C.Cl (stereo not drawn),33,36,
C[C@@H](Oc1ccc(Cl)cc1)C(=O)OC1CC2CCC(C1)N2C (stereo partly drawn),68,16,
CCC(COC1CC2CCC(C1)N2C)Oc1ccc(Cl)cc1 (stereo not drawn),inactive,,
CC(C(=O)OC1CC2CCC(C1)N2C)[S+]([O-])c1ccccc1 (stereo not drawn),inactive,,
CC[C@@H](Sc1ccc(Cl)cc1)C(=O)OC1CC2CCC(C1)N2C (stereo partly drawn),64,11,
CC(Oc1cccc2ccccc12)C(=O)OC1CC2CCC(C1)N2C (stereo not drawn),inactive,,
CC(C(=O)OC1CC2CCC(C1)N2C)N(C)c1ccc(Cl)cc1.O=C(O)/C=C\C(=O)O (stereo not drawn),86,29,
CC(Oc1ccc(Cl)cc1)C(=O)OC1CCN(C)CC1 (stereo not drawn),inactive,,
C[C@H](Sc1ccc(Cl)cc1)C(=O)OC1CC2CCC(C1)N2C (stereo partly drawn),34,16,
CCC(COC1CC2CCC(C1)N2C)Sc1ccc(Cl)cc1 (stereo not drawn),53,39,

SMILES,Analgesic activity (Mus musculus [1]),ED50 (Mus musculus [2]; [6]) [mg/kg],other results
C[C@H](Oc1ccc(F)cc1)C(=O)OC1CC2CCC(C1)N2C (stereo partly drawn),65,23,
CC(Oc1ccccc1)C(=O)OC1CC2CCC(C1)N2C (stereo not drawn),inactive,,
CCC(Sc1ccc(Cl)cc1)C(=O)OC1CC2CCC(C1)N2C (racemic),79,20,
CCC(Oc1ccc(F)cc1)C(=O)OC1CC2CCC(C1)N2C (stereo not drawn),94,37,
CC(Oc1ccc2ccccc2c1)C(=O)OC1CC2CCC(C1)N2C.O=C(O)/C=C\C(=O)O (stereo not drawn),86,34,
CCC(Oc1ccc(Cl)cc1)C(=O)OC1CC2CCC(C1)N2CC (stereo not drawn),45,32,
CSc1ccc(OC(C)C(=O)OC2CC3CCC(C2)N3C)cc1.O=C(O)/C=C\C(=O)O (stereo not drawn),21,43,
CC[C@H](Sc1ccc(Cl)cc1)C(=O)OC1CC2CCC(C1)N2C (stereo partly drawn),38,14,
CN1C2CCC1CC(OC(=O)CCOc1ccccc1)C2.O=C(O)/C=C\C(=O)O (stereo not drawn),,,ED50 (Mus musculus [5]): 22 mg/kg; Analgesic activity (Mus musculus [4]): 28
CC(Oc1ccc(Cl)cc1)C(=O)OC1CC2CCC(C1)N2 (stereo not drawn),inactive,,
CCN(CC)CC#CCOC(=O)C(C)Oc1ccc(Cl)cc1 (stereo not drawn),inactive,,
CCC(C(=O)OC1CC2CCC(C1)N2C)N(C)c1ccc(Cl)cc1.O=C(O)/C=C\C(=O)O (stereo not drawn),85,38,
C[C@H](Oc1ccc(Cl)cc1)C(=O)OC1CC2CCC(C1)N2C (stereo partly drawn),37,17,
CC(Oc1ccc(Cl)c2ccccc12)C(=O)OC1CC2CCC(C1)N2C (stereo not drawn),inactive,,
CCC(Oc1ccccc1)C(=O)OC1CC2CCC(C1)N2C (stereo not drawn),35,31,
CC(Oc1ccc(C(C)(C)C)cc1)C(=O)OC1CC2CCC(C1)N2C (stereo not drawn),inactive,,
CC(Oc1ccc(C(F)(F)F)cc1)C(=O)OC1CC2CCC(C1)N2C (stereo not drawn),44,26,
CN1C2CCC1CC(OC(=O)C(Cc1ccccc1)Oc1ccc(Cl)cc1)C2 (stereo not drawn),inactive,,
CC(C)C(Sc1ccc(Cl)cc1)C(=O)OC1CC2CCC(C1)N2C.O=C(O)/C=C\C(=O)O (stereo not drawn),41,41,
Cc1ccc(SC(C)C(=O)OC2CC3CCC(C2)N3C)cc1.O=C(O)/C=C\C(=O)O (stereo not drawn),33,7,
CCC(Oc1ccc2ccccc2c1)C(=O)OC1CC2CCC(C1)N2C (stereo not drawn),inactive,,
CCC(Oc1ccc(Cl)cc1)C(=O)OCC#CCN(CC)CC (stereo not drawn),inactive,,
CC(Oc1ccc2cc(Br)ccc2c1)C(=O)OC1CC2CCC(C1)N2C (stereo not drawn),inactive,,
CC(COC1CC2CCC(C1)N2C)Oc1ccc(Cl)cc1 (stereo not drawn),64,44,

# Reference: ChEMBL document CHEMBL1127533, “Presynaptic cholinergic modulators as potent cognition enhancers and analgesic drugs. 2. 2-Phenoxy-, 2-(phenylthio)-, and 2-(phenylamino)alkanoic acid esters” (J Med Chem, 1994)
